RGS4 inh: inhibitors of human RGS4; P49798; HEK293 M3R/RGS4 inducible, Fluo-4 calcium flux; stronger effect = higher value; triggered by carbachol at its EC20; B-score at 10 µM; hit rate 0.45% among 310,000; AID 463165;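 active = B-score, a plate-corrected calcium signal, over three deviations above library mean, with baseline fluorescence within five deviations of library mean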;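 also: RGS4 expression induced by doxycycline in cells with stable M3 receptor; B-score is computed from the integrated fluorescence ratio over baseline after carbachol; higher B-score means a larger calcium signal and so more RGS4 inhibition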
Target sequence (P49798 whole entry, looked up): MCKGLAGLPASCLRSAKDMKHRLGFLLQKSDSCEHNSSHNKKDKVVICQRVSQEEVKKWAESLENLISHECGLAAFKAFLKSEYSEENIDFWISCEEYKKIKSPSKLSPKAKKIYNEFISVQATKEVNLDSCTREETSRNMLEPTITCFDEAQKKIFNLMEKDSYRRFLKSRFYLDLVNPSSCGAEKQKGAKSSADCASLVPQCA
MrgX1 allo act: allosterically activates human MrgX1 receptor signaling; Q96LB2; B-score at 10 µM; hit rate 0.63% among 310,000; MrgX1-HEK293, Fluo-4 calcium flux, FDSS; stronger effect = higher value;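 active = plate-corrected calcium response at least 3 library SD above typical, normal starting fluorescence, not activating the receptor alone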;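 also: compound read alongside a low EC10 to EC30 dose of BAM8-22 agonist; peak minus trough fluorescence over baseline measured at the second addition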
Target sequence (Q96LB2 whole entry, looked up): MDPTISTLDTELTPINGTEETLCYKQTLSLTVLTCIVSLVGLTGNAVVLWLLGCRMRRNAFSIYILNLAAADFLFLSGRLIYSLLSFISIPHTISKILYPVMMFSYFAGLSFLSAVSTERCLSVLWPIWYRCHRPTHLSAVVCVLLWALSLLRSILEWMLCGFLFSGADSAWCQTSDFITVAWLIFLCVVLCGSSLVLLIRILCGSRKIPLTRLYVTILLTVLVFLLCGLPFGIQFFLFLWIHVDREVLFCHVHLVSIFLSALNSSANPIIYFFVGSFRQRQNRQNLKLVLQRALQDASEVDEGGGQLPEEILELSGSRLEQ
MrgX1 antagonist: antagonists of human MrgX1 receptor; Q96LB2; MRGX1-HEK293 calcium flux, Fluo-4, BAM8-22 antagonism; stronger effect = lower value; B-score at 10 µM; hit rate 1.3% among 310,000; AID 588676;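 active = calcium-response B-score plate-corrected more than 3 library SD below zero, starting fluorescence within 5 deviations, no agonist response on first addition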;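 also: peak minus trough fluorescence over baseline after final BAM8-22 challenge near maximal dose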
RGS4 pot: RGS4 potentiation or activation | HEK293 M3R/inducible RGS4, carbachol calcium flux Fluo4; stronger effect = lower value | B-score at 10 µM | hit rate 0.92% among 310,000;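 active = B-score of the integrated calcium signal more than 4 SD below the library mean, with starting fluorescence not abnormally high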;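 also: negative B-score means reduced calcium response which marks RGS4 activation or potentiation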
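System: HEK293 FlpIn-TREx cells, stable M3R, doxycycline-inducible RGS4. Timing: overnight RGS4 induction, 30 min dye load 37 °C, 20 min compound RT. Also added: carbachol, ECmax concentration. Measured by: Fluo4 fluorescence kinetic imaging of calcium. Evaluation: integrated calcium ratio converted to B score.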
MrgX1 ag: activates human MrgX1 receptor signaling. Q96LB2. MrgX1-HEK293 cells, Fluo-4 calcium fluorescence, agonist mode; stronger effect = higher value. B-score at 10 µM. hit rate 0.44% among 310,000. AID 588627;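 active = calcium response B-score plate-corrected fluorescence ratio at least 3 library SD, with starting fluorescence B-score inside 5 SD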
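Test system: HEK293 cells stably expressing human MrgX1 receptor; Input: fifteen thousand cells per well; Dosing: compound delivered in addition one of three; Schedule: overnight seeding, then 1 h dark dye loading; Technique: Fluo-4 NW calcium fluorescence; Measure: B-scored fluorescence response ratio; Controls: positive and negative controls per plate.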
Numbers without * were called inactive; i = inactive; / = no result shown. Rows were chosen to be rich in hits. Some 3.5% of all compounds tested hit in one or more screens of this group.

SMILES | RGS4 inh | MrgX1 allo act | MrgX1 antagonist | RGS4 pot | MrgX1 ag
O=C(Cc1cccc2ccccc12)Nc1ccc(Br)cc1C(=O)O | i | i | -6.3* | i | i
CC(C)NCC(O)c1ccc(O)c(O)c1 (configuration not stated) | i | i | i | i | 33*
CC(=O)N1CCN(c2ccc(NC(=O)C(C)Oc3ccc(Cl)cc3Cl)cc2)CC1 (configuration not stated) | i | i | -7.1* | i | i
CC1Sc2ccc(S(=O)(=O)CCC(=O)N(C)Cc3ccccc3)cc2NC1=O (configuration not stated) | i | i | i | i | i
OCC[C@H]1C[C@H](O)[C@@H](O)[C@]2(Cc3ccccc3CCO2)O1 | / | i | i | / | i
O=[N+]([O-])c1ccc(/C=C/C2=NN(c3ccccc3)C(c3ccco3)C2)cc1 (configuration not stated) | / | 9.7* | i | / | i
CN(C)S(=O)(=O)c1cccc(C(=O)NCCCn2ccnc2)c1 | i | i | i | i | i
CC1CCCN(Cc2ccc(OCc3ccccc3)cc2)C1 (configuration not stated) | i | i | i | -7.6* | i
Cc1ccc(C(=O)N(c2ccccc2)C2CC(C)N(C(=O)c3ccco3)c3ccccc32)cc1 (configuration not stated) | i | 17* | i | i | i
COC(=O)CNc1nc(-c2cccnc2)nc2ccccc12 | / | i | i | / | i
CC(Oc1ccc(Cl)cc1Cl)c1nc(-c2ccc(NC(=O)c3ccco3)cc2)no1 (configuration not stated) | i | i | -5* | i | i
CC1(C)COCN1S(=O)(=O)c1ccc(C(=O)Nc2nnc(-c3ccc(Cl)s3)o2)cc1 | i | i | i | i | 80*
COc1ccc([N+](=O)[O-])cc1NC(=O)C1(c2ccccc2)CCOCC1 | i | 8.7* | i | i | i
Cc1cccc[n+]1CCCCCCCCCC[n+]1ccccc1C | i | i | i | i | i
CCCCn1c(Cc2ccccc2)n[nH]c1=S | i | i | i | -7.4* | i
CCN(CC)Cc1c(O)ccc2c(=O)c(-c3ccc(Cl)cc3)coc12 | i | i | i | i | i
O=C(COc1cccc(NC(=O)c2ccccc2)c1)c1ccccc1 | i | i | i | i | i
COc1ccc(Nc2nc(-c3cccs3)nc3ccccc23)cc1S(=O)(=O)N1CCOCC1 | i | i | i | -7.3* | i
C[N+]1(CCCOC(=O)C2(c3ccccc3)CCCC2)CCOCC1 | i | i | i | i | i
C=CCN1C=CC=C/C1=C1\SC(=S)N(C)C1=O | i | i | i | -8.3* | i
Cc1ccc(C2=CC(c3ccc(C)cc3)n3ncnc3N2)cc1 (configuration not stated) | i | i | i | i | i
C=CCOc1ccccc1CNCCc1ccc(S(N)(=O)=O)cc1 | i | i | i | i | i
CC1Sc2ccc(S(=O)(=O)N3CCC(C(=O)NCC(C)c4ccccc4)CC3)cc2NC1=O (configuration not stated) | i | i | i | i | i
COc1ccc(S(=O)(=O)Cc2ccc(C(=O)NCCc3cc(OC)ccc3OC)o2)cc1 | i | 7.5* | i | i | i
Cc1ccc(Nc2c3c(nc4ncnn24)CC(C)CC3)cc1 (configuration not stated) | i | i | i | i | i
SMILES | RGS4 inh | MrgX1 allo act | MrgX1 antagonist | RGS4 pot | MrgX1 ag
COc1ccc(CN(C(=O)c2cc3ccccc3oc2=O)C2CCCC2)cc1 | i | i | -5* | i | i
Cc1ccccc1-n1c(-c2ccc(Cl)cc2)cnc1SCC(=O)NC1CCS(=O)(=O)C1 (configuration not stated) | i | i | i | i | i
CCCc1nc2c(sc3nc4c(cc32)COC(C)(C)C4)c(=O)o1 | i | i | i | i | i
CCOC(=O)c1ccc(S(=O)(=O)NNC(=O)c2cccc(N(C)C)c2)cc1 | i | 7.1* | i | i | i
COC1=CC(=Cc2c(N)n3nc(CC(=O)N4CCCCC4)sc3nc2=O)C=C(OC)C1=O | i | i | i | i | i
CCCC[C@@H]1C[C@H]1[C@@H](NC(=O)c1ccccc1)c1ccccc1C(F)(F)F | i | i | i | i | i
COc1ccc(C(=O)N/N=C/c2c[nH]c3ccccc23)cc1 | i | i | i | i | i
O=C(Nc1nc2ccccc2s1)C1CCN(S(=O)(=O)c2cc([N+](=O)[O-])ccc2Cl)CC1 | i | i | -5.3* | i | i
CCN(CC)CCCNC(=O)C1c2ccccc2Oc2ccccc21 | i | i | i | -7.3* | i
CC(C)(C)C#CC(CCc1ccccc1)OS(N)(=O)=O (configuration not stated) | i | i | i | i | i
Cc1ccccc1CSCC(=O)Nc1ccccc1Br | i | i | i | i | i
O=C(Nc1nnc(-c2ccncc2)o1)c1cccc(N2C(=O)CCC2=O)c1 | i | i | i | i | i
Cc1ccc(-n2c(C)cc(/C=C3\NC(=O)NC3=O)c2C)c(C)c1 | i | i | i | -7.6* | i
COc1ccc(NC(=O)CN2C(=O)NC(C)(c3ccccc3)C2=O)cc1Cl (configuration not stated) | i | i | i | i | i
N=C(N)SCc1cn(-c2ccccc2)nc1-c1ccc(Br)cc1 | i | / | / | -7.5* | /
CCOc1ccc(N=C2C(=O)N(CN3CCOCC3)c3ccccc32)cc1 | i | i | i | i | 33*
COc1cccc(CN2CCN(C(=O)c3cc(-c4ccncc4)nc4ccc(C)cc34)CC2)c1 | i | i | i | -7* | i
c1ccc(Cc2noc(CN3CCN(C4CCc5ccccc5C4)CC3)n2)cc1 (configuration not stated) | i | i | i | i | i
Cc1ccc(/C=C2\SC(N3CCN(C(c4ccccc4)c4ccccc4)CC3)=NC2=O)o1 | i | i | i | -9.4* | i
O=C(O)/C=C/c1cccc2c1OCCO2 | i | i | i | i | i
COC(=O)C1CSC(C(=O)OC)N1C(=O)Nc1ccccc1 (configuration not stated) | i | i | i | i | i
COCCN(C(=O)COC(=O)Cc1coc2cc3c(cc12)CCC3)c1c(N)n(Cc2ccccc2)c(=O)[nH]c1=O | i | i | i | i | i
O=C(CN1CCCCC1)N1N=C(c2cccs2)CC1c1cccs1 (configuration not stated) | i | i | i | -8* | i
